Experimental data reported in article PMC3954503 (Journal of Medicinal Chemistry, 2014).
Where two headings read alike, the source gives them in different places. Blank lines part the entries; values can stand above or below the molecule they belong to.

Columns and labels:
[1] = system: HIV-1 FSS RNA upper stem-loop; assay: SPR binding to immobilized HIV-1 FSS RNA upper stem-loop; settings: for weaker binding / decrease in affinity relative to dimers 4 and 5 / increased affinity over 2 and 3: SPR KD ratio
Method in brief: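 Streptavidin (about 2000 RU) on a CM5 chip; 5′-biotin HIV-1 FSS RNA (500 nM) captured once at about 300 RU and once at about 1200 RU, against a biotin-blocked reference cell. Compound series run in (a) HBS pH 7.4 at 60 μL/min or (b) HEPES/NaCl/MgCl2/Tween-20 at 50 μL/min, each injection at least twice. For (a), ≥5 sensorgrams globally fit to a 1:1 Langmuir model; for (b), individual fits; ka, kd, KD derived.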

[2] = system: pseudotyped HIV-1 virions; assay: Single-round infectivity assay with pseudotyped HIV-1; type: cell-based
[3] = system: HIV-1 FSS-dependent −1 frameshifting in HEK 293FT cells; assay: Dual-luciferase frameshift assay, pDualHIV; type: cell-based, human; settings: pDualHIV(−1)
Method in brief: (§1)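 HEK 293FT cells plated at 1.5 × 10^4 cells/well 6 h before transfection, in DMEM with 10% FBS. Transfected with 0.2 μg reporter plasmid (lipofectamine 2000). At 5 h, test compound (0–50 μM) added in triplicate for 36 h at 37 °C. Cells PBS-washed and lysed; Rluc and Fluc read by dual-luciferase assay. Fluc/Rluc ratio expressed relative to untreated cells, set to 100%.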

[4] = target: HIV-1 FSS RNA; settings: read-out: KD for HIV-1 FSS; ref [31]; cited from earlier work
[5] = system: tRNA; settings: previously found; cited from earlier work
[6] = system: HIV-1 FSS RNA upper stem-loop; settings: conditions (a) HBS buffer; ref [35]; cited from earlier work
[7] = system: HEK 293FT cells; assay: WST-1 cell viability assay; type: cell-based, human; settings: 24 h
Method in brief: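 HEK 293FT cells grown to 80% confluence in 96-well plates (DMEM, 10% FBS, 37 °C). Test compound (up to 0.5 mM) or sterile water control added in triplicate for 24 h at 37 °C. Premix WST-1 reagent then added for 2 h at 37 °C. Absorbance at 450 minus 690 nm, blank-corrected, plotted against concentration; mean of three with SD.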

[8] = system: HEK 293FT cells; assay: Cell permeation by fluorescence microscopy; type: cell-based, human; settings: HEK 293FT, 50, 100, 200, and 500 μM for 12 h
Method in brief: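 HEK 293FT cells grown to 80% confluence at 37 °C, 5% CO2, in DMEM with 10% FBS and 1% penicillin-streptomycin. Cells exposed to test compound for 12 h (methods give 50 μM; the text lists 50–500 μM). Washed twice with PBS to remove surface-bound compound, then imaged in buffer by fluorescence microscopy with 358-nm excitation and 460-nm emission filters.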

[9] = system: HTLV-2 FSS RNA; assay: SPR binding to HTLV-2 FSS RNA; settings: concentrations up to 3 μM; HBS buffer
Method in brief: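 SPR on a CM5 chip with about 2000 RU streptavidin, immobilized by EDC/NHS. 5′-Biotin HTLV-2 FSS RNA (500 nM) captured to about 300–1200 RU; the biotin-blocked flow cell served as reference. Test compound flowed at varying concentrations in HBS (0.01 M HEPES, 0.150 M NaCl, pH 7.4) at 60 μL/min. Each concentration injected at least twice; sensorgrams reference-subtracted and blank-corrected.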

[10] = system: pDualHIV(0) transfected HEK 293FT cells; assay: Dual-luciferase control assay, pDualHIV; type: cell-based, human
Method in brief: as §1

[11] = system: HIV-1 FSS DNA; assay: Fluorescence titration with HIV-1 FSS DNA; type: binding; settings: by fluorescence
Method in brief: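 Fluorescence titration in 20 mM HEPES, 150 mM NaCl, with test compound at 1 μM. HIV-1 FSS RNA (10 μM stock) or FSS DNA (40 μM stock) titrated in. Each addition mixed, then 10 min to equilibrate. Benzo[g]quinoline fluorescence quenching read three times, 1 min apart, and corrected for dilution to give KD. Selectivity compares the FSS RNA and FSS DNA KDs.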

[12] = system: Gag:Gag-Pol ratio in pseudotyped virions; assay: Western blot of isolated viral particles for RT and p24; type: cell-based, HIV-1; settings: for RT in unprocessed Gag-Pol (p160) relative to mature RT (p66 + p51) / amount of RT relative to capsid protein p24: Western blot of viral particles; for amount of RT relative to capsid protein p24: as a function of added compound
Method in brief: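 HEK293T producer cells co-transfected with env-deleted, GFP-carrying HIV-1NL4–3 proviral vector and VSV-G vector (1:0.5, Fugene HD). Test compound added 4 h post-transfection; virions collected from media at 24 h through a 0.45-μm filter. Equal p24-ELISA loads were pelleted through a 20% sucrose cushion at 100,000g, then Western blotted for RT and p24.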

[13] = conditions (a) HBS buffer (0.01 M HEPES, 0.150 M NaCl, pH = 7.4), global fit
[14] = conditions (b) 20 mM HEPES, 150 mM NaCl, 5 mM MgCl2, 0.005% Tween-20

- weaker binding / decrease in affinity relative to dimers 4 and 5 [1]: approximately 200 fold
- association rate, ka [1, 13]: (4.58 ± 1.27) × 10^3 M^–1s^-1
- dissociation rate kd [1, 13]: (1.21 ± 0.00) × 10^–2 s^–1
Molecule: CCc1nc2cc3ccccc3cc2cc1C(=O)N[C@@H](C/C=C\C[C@H](N)C(=O)N1CCC[C@H]1C(=O)N[C@@H](Cc1ccccc1)C(=O)NCCCN)C(=O)N1CCC[C@H]1C(=O)N[C@@H](Cc1ccccc1)C(=O)NCCCN [Compound 7]

- weaker binding / decrease in affinity relative to dimers 4 and 5 [1]: ~7 fold
- association rate, ka [1, 13]: (1.07 ± 0.07) × 10^4 M^–1s^-1
- dissociation rate kd [1, 13]: (7.92 ± 0.53) × 10^–3 s^–1
- cell penetration (internalization) [8]: internalized
- binding to HTLV-2 FSS by SPR [9]: no binding was observed
Molecule: CCc1nc2cc3ccccc3cc2cc1C(=O)N[C@@H](CSSC[C@H](NC(=O)c1cc2cc3ccccc3cc2nc1CC)C(=O)N1CCC[C@H]1C(=O)N[C@@H](Cc1ccccc1)C(=O)NCCCN)C(=O)N1CCC[C@H]1C(=O)N[C@@H](Cc1ccccc1)C(=O)NCCCN [Compound 11]
- concentrations at which compound proved toxic [7]: above 10 μM
- stimulation of HIV-1 frameshifting ([3]; concentrations above 10 µM not examined): approximately 25%

- weaker binding / decrease in affinity relative to dimers 4 and 5 [1]: 30 fold
- association rate, ka [1, 13]: (7.71 ± 4.9) × 10^3 M^–1s^-1
- dissociation rate kd [1, 13]: (1.63 ± 1.12) × 10^–1 s^–1
Molecule: CCc1nc2cc3ccccc3cc2cc1C(=O)N[C@@H](C/C=C/C[C@H](N)C(=O)N1CCC[C@H]1C(=O)N[C@@H](Cc1ccccc1)C(=O)NCCCN)C(=O)N1CCC[C@H]1C(=O)N[C@@H](Cc1ccccc1)C(=O)NCCCN [Compound 8]

- binding to HIV-1 FSS RNA by SPR (qualitative) [1]: No binding was observed
Molecule: 2-ethyl benzo[g]quinoline carboxylic acid

Continued, molecule first:

Molecule: NCCCNC(=O)[C@H](Cc1ccccc1)NC(=O)[C@@H]1CCCN1C(=O)[C@@H](N)C/C=C/C[C@H](N)C(=O)N1CCC[C@H]1C(=O)N[C@@H](Cc1ccccc1)C(=O)NCCCN [Compound 10]
- decrease in infectivity ([2]; 40 μM, producer cells treated): modest decrease
- binding to HIV-1 FSS RNA by SPR (qualitative) [1]: completely abrogated binding
- association rate, ka ([1]; conditions a, b (both buffers)): none obsd
- dissociation constant, KD ([1]; conditions a, b (both buffers)): none obsd
- dissociation rate kd ([1]; conditions a, b (both buffers)): none obsd
- increase in Fluc to Rluc ratio (−1 PRF) ([3]; at 50 μM, 36 h): no significant effect

Molecule: C=CC[C@H](NC(=O)c1cc2cc3ccccc3cc2nc1CC)C(=O)N1CCC[C@H]1C(=O)N[C@@H](Cc1ccccc1)C(=O)NCCCN [Compound 6]
- weaker binding / decrease in affinity relative to dimers 4 and 5 [1]: 200 fold
- association rate, ka [1, 13]: (1.16 ± 0.06) × 10^3 M^–1s^-1
- dissociation rate kd [1, 13]: (2.25 ± 0.01) × 10^–2 s^–1

Molecule: COc1cccc2c1C(=O)c1c(O)c3c(c(O)c1C2=O)C[C@@](O)(C(=O)CO)C[C@@H]3O[C@H]1C[C@H](N)[C@H](O)[C@H](C)O1 [Doxorubicin]
- Kd [4]: 2.8 µM

Molecule: CCc1nc2ccccc2cc1C(=O)N[C@@H](C/C=C/C[C@H](NC(=O)c1cc2ccccc2nc1CC)C(=O)N1CCC[C@H]1C(=O)N[C@@H](Cc1ccccc1)C(=O)NCCCN)C(=O)N1CCC[C@H]1C(=O)N[C@@H](Cc1ccccc1)C(=O)NCCCN [Compound 3]
- activity in pseudotyped HIV-1 assay ([2]; preliminary experiments (data not shown)): no activity
- affinity for tRNA [5]: no measurable affinity
- association rate, ka [6]: 1.62 × 10^3 M^–1s^-1
- dissociation rate kd [6]: 7.5 × 10^–3 s^–1

Molecule: CCc1nc2cc3ccccc3cc2cc1C(=O)N[C@@H](C/C=C/C[C@H](NC(=O)c1cc2cc3ccccc3cc2nc1CC)C(=O)N1CCC[C@H]1C(=O)N[C@@H](Cc1ccccc1)C(=O)NCCCN)C(=O)N1CCC[C@H]1C(=O)N[C@@H](Cc1ccccc1)C(=O)NCCCN [Compound 5]
- change in Fluc to Rluc ratio relative to untreated cells [10]: No change
- concentrations at which no significant toxicity occurred [7]: below 60 μM
- increased affinity over 2 and 3 [1]: approximately 50 fold
- association rate, ka [1, 13]: (3.99 ± 0.37) × 10^4 M^–1s^-1
- dissociation rate kd [1, 13]: (3.75 ± 0.12) × 10^–3 s^–1
- association rate, ka [1, 14]: (3.68 ± 1.45) × 10^4 M^–1s^-1
- dissociation rate kd [1, 14]: (3.46 ± 2.05) × 10^–3 s^–1
- cell penetration (internalization) [8]: internalized
- selectivity for FSS RNA vs FSS DNA [11]: no selectivity
- lower concentration than RG501 for roughly equivalent increase in RT [12]: 37.5 fold
- RT in unprocessed Gag-Pol (p160) relative to mature RT (p66 + p51) [12]: increased significantly
- amount of RT relative to capsid protein p24 [12]: increasing amounts of RT
- binding to HTLV-2 FSS by SPR [9]: no binding was observed

Molecule: CCc1nc2cc3ccccc3cc2cc1C(=O)N[C@@H](C/C=C\C[C@H](NC(=O)c1cc2cc3ccccc3cc2nc1CC)C(=O)N1CCC[C@H]1C(=O)N[C@@H](Cc1ccccc1)C(=O)NCCCN)C(=O)N1CCC[C@H]1C(=O)N[C@@H](Cc1ccccc1)C(=O)NCCCN [Compound 4]
- change in Fluc to Rluc ratio relative to untreated cells [10]: No change
- concentrations at which no significant toxicity occurred [7]: below 60 μM
- increased affinity over 2 and 3 [1]: approximately 50 fold
- association rate, ka [1, 13]: (4.25 ± 0.22) × 10^4 M^–1s^-1
- dissociation rate kd [1, 13]: (4.11 ± 0.02) × 10^–3 s^–1
- association rate, ka [1, 14]: (2.17 ± 0.77) × 10^4 M^–1s^-1
- dissociation rate kd [1, 14]: (1.35 ± 0.03) × 10^–3 s^–1
- Kd ([1]; read-out: affinity (KD) for HIV-1 FSS by SPR, HBS buffer): 0.089 µM
- cell penetration (internalization) [8]: internalized
- lower concentration than RG501 for roughly equivalent increase in RT [12]: 37.5 fold
- RT in unprocessed Gag-Pol (p160) relative to mature RT (p66 + p51) [12]: increased significantly
- amount of RT relative to capsid protein p24 [12]: increasing amounts of RT
- binding to HTLV-2 FSS by SPR [9]: no binding was observed
